# Compounds with a hit are over-represented: about 0.83% of the library has one in this group of screens.
# FXIa mix inh: FXIa protease inhibitors in compound pools, primary screen, biochemical, 10-compound mixtures; Coagulation factor XI (Homo sapiens), P03951; purified FXIa, fluorogenic substrate, pooled mixtures; inhibition, % at 5 µM; 62,000 tested, 0.19% active; AID 680, 2007;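 further: each value is inhibition by a whole ten-compound pool holding the compound; 0% = enzyme with no mixture and 100% = wells lacking enzyme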
# E coli RNAP: E. coli RNAP inhibitors, biochemical | 62,000 tested, 0.2% active | DNA-directed RNA polymerase subunit beta (Escherichia coli (strain K12)), P0A8V2 | inhibition, %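 (tested at 10 µM)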 | E. coli RNA polymerase, fluorescence transcription assay; in the data active means inhibition above about 20%;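 further: 0% = enzyme without compound and 100% = no enzyme blank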
# AP complement: alternative complement pathway inhibitors, primary screen, biochemical, ELISA, human serum, orthogonally pooled compounds | LPS-coated ELISA, C3 deposition; tested in compound mixtures | 62,000 tested, 0.08% active | inhibition, % at 5 µM;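 active means inhibition above 30% in each of the two pooled mixtures holding the compound, so the lower value exceeds 30%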;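 further: 0% = serum in Mg-EGTA without compound and 100% = EDTA serum blank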
#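 Test system: human serum alternative complement pathway, C3 deposition on LPS-coated wells; also added: Plate-bound LPS; doses: 5 µM per compound in ten-compound mixtures; schedule: 1 h at 37 °C; detection: Anti-C3 ELISA, OD 450 nm; evaluation: percent inhibition of C3 deposition onto LPS; repeats: two pool placements per compound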
# Cathepsin G inh: human cathepsin G inhibitors, primary screen, biochemical, pooled compound mixtures, AMC fluorescence; P08311; purified enzyme, AMC-tetrapeptide fluorescence; inhibition, % at 5 µM (by protocol); 62,000 tested, 0.2% active; AID 581, 2007;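 active means inhibition above 20% in each of the two mixture wells holding the compound; inactive means inhibition of 20% or less in either well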;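 further: 0% = enzyme control without mixture and 100% = blank lacking enzyme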
# C1s block: complement C1s protease inhibitors, primary screen, biochemical, 10-compound mixtures. Complement C1s subcomponent (Homo sapiens), P09871. purified C1s, fluorogenic AMC substrate, pooled mixtures. mean inhibition % of two 10-compound mixtures (stronger effect = higher value), % at 5 µM (by protocol). 62,000 tested, 0.16% active;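 active means inhibition above 20% in each of the two 10-compound mixture wells holding the compound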;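 further: 0% = enzyme wells lacking compound mixture and 100% = no-enzyme blank wells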
# FXIIa mix inh: human factor XIIa inhibitors, primary screen, biochemical, pooled compound mixtures, fluorogenic substrate. purified FXIIa. inhibition, % at 5 µM. 62,000 tested, 0.2% active. AID 684, 2007;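 further: 0% = enzyme without compound and 100% = no enzyme blank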
# Target sequence (P00748 20-372 limits assumed): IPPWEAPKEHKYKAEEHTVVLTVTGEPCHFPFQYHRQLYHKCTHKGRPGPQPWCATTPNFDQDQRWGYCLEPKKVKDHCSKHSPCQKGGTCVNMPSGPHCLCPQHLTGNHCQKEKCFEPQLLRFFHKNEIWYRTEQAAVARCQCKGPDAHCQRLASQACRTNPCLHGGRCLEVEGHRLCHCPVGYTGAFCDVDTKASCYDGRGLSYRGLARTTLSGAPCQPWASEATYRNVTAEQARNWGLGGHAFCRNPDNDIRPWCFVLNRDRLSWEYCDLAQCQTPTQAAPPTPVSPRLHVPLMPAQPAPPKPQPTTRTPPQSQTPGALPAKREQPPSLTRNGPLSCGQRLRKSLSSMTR
# Target sequence (P00748 373-615 limits assumed): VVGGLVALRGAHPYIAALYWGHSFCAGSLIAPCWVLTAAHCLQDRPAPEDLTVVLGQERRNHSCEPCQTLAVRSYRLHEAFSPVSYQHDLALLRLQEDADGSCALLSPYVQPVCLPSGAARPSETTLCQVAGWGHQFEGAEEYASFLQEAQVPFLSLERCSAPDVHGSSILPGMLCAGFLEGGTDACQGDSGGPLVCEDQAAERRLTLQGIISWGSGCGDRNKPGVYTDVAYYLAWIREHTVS
# Numbers without * were called inactive; . = not tested or not shown. Unless noted, no stated cut-off is given here; in the data, active means inhibition above about 20% (passing the limit was not always enough); inactive means the rest.
SMILES,FXIa mix inh,E coli RNAP,AP complement,Cathepsin G inh,C1s block,FXIIa mix inh
O=C(NCc1cn2ccsc2n1)c1cccc(C(F)(F)F)c1,6,22*,14,9,7,-18
O=CN(Cc1ccco1)C1(C(=O)NC2CCCCC2)CCCCC1,9,7,-1,1,0,33*
Cc1ccc(Cn2c3ccccc3c3cn[nH]c(=O)c32)cc1,7,74*,13,0,-10,0
COc1ccc(CCn2c(SCC(=O)Nc3cc(C)on3)nc3ccsc3c2=O)cc1OC,8,-2,19,0,6,22*
COc1ccc(C(=O)n2ccc(C)n2)cc1Br,16,.,-5,21*,20,4
Cc1nc(NC2=NCN(CC3CCCO3)CN2)nc2ccccc12 (centres undefined),-2,6,11,2,-10,-21
O=C(CN1CCN(C(=O)c2ccccc2F)CC1)Nc1ccc(Br)cc1,3,1,12,31,14,-16
O=C(NC1CS(=O)(=O)CC1NCc1ccco1)c1ccccc1 (centres undefined),2,0,-8,-4,1,3
Cc1c(NC(=O)C2CCCN(S(=O)(=O)c3cnc[nH]3)C2)c(=O)n(-c2ccccc2)n1C (centres undefined),24*,0,5,-2,-5,2
COc1ccc(OC)c(-c2cc(C(=O)Nc3c(C)nn(Cc4ccccc4)c3C)no2)c1,20*,7,12,50*,-18,9
CN(C)CCN1C(=O)C(=O)/C(=C(/O)c2ccc(OCc3ccccc3)cc2)C1c1ccncc1 (centres undefined),8,1,-6,-7,-40,5
CCOCCCNC(=O)C(C)NS(=O)(=O)c1ccc(C)cc1 (centres undefined),0,8,12,7,-10,0
CC1CC(C)CN(c2ncnc3c2cnn3-c2ccc(Cl)cc2)C1 (centres undefined),-2,17,3,9,-1,5
O=c1/c(=C/c2cccc3ccccc23)sc2ncnn12,10,6,-9,-8,-36,3
CCOCCn1c(CN2CCN(CC)CC2)nc2c1c(=O)n(C)c(=O)n2C,3,22*,2,2,2,5
CCC(=O)Nc1ccc(NC(=O)CSc2nnc(C(C)C)n2C)cc1,2,-4,-30,-16,-17,-2
CC(=O)Nc1nc(COc2ccccc2)cs1,4,9,4,12,13,0
CCC(=O)Nc1cccc(-c2nc3ccccc3c(=O)o2)c1,4,-2,23,59*,37*,3
CCOC(=O)N1CCN(C(=O)c2ccc3c(SCC(=O)O)c4c(nc3c2)CCC4)CC1,-2,4,8,7,3,0
Cc1cc(C)n(Cc2ccccc2Cl)n1,-2,8,5,-4,7,1
CCOC(=O)c1ccc(NC(=O)C(CC)(CC)C(=O)OCC)cc1,1,11,12,12,10,50*
CCOc1ccc(C2C=C(c3ccc(C)cc3)Nc3nnnn32)cc1 (centres undefined),8,6,19,9,9,4
O=C1C(Cl)=C(N2CCCCC2)C(=O)N1c1ccccc1Cl,22*,10,2,9,3,5
Cc1sc(NC(=O)c2ccco2)c(CN2CCN(c3ccccn3)CC2)c1C,46*,2,16,25,7,3
CCc1ccccc1N(C(=O)c1cccs1)C1C=CS(=O)(=O)C1 (centres undefined),11,7,-2,15,60*,-2
CC(=O)Nc1cccc(-c2nc3ccccc3c(=O)o2)c1,7,-7,26,65*,22,-20
CCNc1nc(NCC)nc(OCCNS(=O)(=O)c2cc(C)ccc2C)n1,-2,5,-4,-1,-11,6
O=C(CNC(=O)c1cccs1)NC1=NCCS1,14,5,12,8,14,-2

# Assay outcomes: PubChem BioAssay, PCMD
